Assay results from ChEMBL document CHEMBL1139397, “Thiazolidinone CFTR inhibitors with improved water solubility identified by structure-activity analysis” (Bioorg Med Chem, 2008).
Active and inactive are the calls of the source. No cut-off for these calls is given here.

Biological target: Cystic fibrosis transmembrane conductance regulator (Homo sapiens, UniProt P13569)
Test: Inhibition of human wild type CFTR expressed in rat FRT cells assessed as chloride current by short-circuit current measurements
Format: cell-based
Procedure, shortened: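 FRT cells stably expressing human wildtype CFTR were grown on filters to >1,000 Ω·cm2. Basolateral membrane permeabilized with amphotericin B (250 μg/ml, 30 min). Apical Cl− current was measured under a gradient: basolateral 130 mM NaCl buffer, pH 7.3; apical 65 mM NaCl replaced by gluconate. Solutions at 37 °C under 95% O2/5% CO2. CFTR activated with 100 μM CPT-cAMP, then inhibitor added at increasing concentrations. IC50 fitted from concentration-inhibition data.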
Compound `O=C(O)c1cccc(/C=C2\SC(=S)N(c3ccc(C(F)(F)F)cc3)C2=O)c1` has an IC50 of 13 µM.
Work on `O=C1C(C(=S)Nc2ccc(S(=O)(=O)O)o2)SC(=S)N1c1cccc(C(F)(F)F)c1` (stereo unspecified) yielded an IC50 of 27 µM.
`O=C1S/C(=C\c2ccc(-c3nn[nH]n3)cc2)C(=O)N1c1cccc(C(F)(F)F)c1` showed an IC50 of 17 µM.
With `O=C(O)c1ccc(-n2cc(-c3cccc(C(F)(F)F)c3)nn2)cc1` the Activity was “inactive”.
Work on `O=C1/C(=C/c2ccc(S(=O)(=O)O)cc2)SC(=S)N1c1cccc(C(F)(F)F)c1` yielded an IC50 of 29 µM.
Work on `O=C1/C(=C/c2cc(O)c(O)c(O)c2)SC(=S)N1c1cccc(C(F)(F)F)c1` yielded an IC50 of 11 µM.
For `O=C(O)c1cc(Nc2nnc(-c3cccc(C(F)(F)F)c3)s2)ccc1O`, the Activity was “inactive”.
`O=C(O)c1cc(/C=C2\SC(=S)N(c3cccc(C(F)(F)F)c3)C2=O)ccc1O` showed an IC50 of 1.4 µM.
For `COc1cc(Br)ccc1/C=C1\SC(=S)N(c2cccc(C(F)(F)F)c2)C1=O`, the Activity was “inactive”.
For `O=C(O)c1ccc(/C=C2\SC(=S)N(c3ccc(Cl)c(C(F)(F)F)c3)C2=O)cc1`, the IC50 was 15 µM.
In the case of `O=C(O)c1ccc(/C=C2\SC(=S)N(c3cc(C(F)(F)F)cc(C(F)(F)F)c3)C2=O)cc1`, the IC50 is reported as 14 µM.
Compound `O=C1/C(=C/c2cc(Br)c(O)c(Br)c2)SC(=S)N1c1cccc(C(F)(F)F)c1` has an IC50 of 7 µM.
With `O=C(O)c1ccc(Nc2nnc(-c3cccc(C(F)(F)F)c3)s2)cc1` the Activity was “inactive”.
In the case of `O=C(O)c1cc(/C=C2\SC(=S)N(c3ccc(C(F)(F)F)cc3)C2=O)ccc1O`, the IC50 is reported as 25 µM.
Work on `Cc1cccc(N2C(=O)/C(=C/c3ccc(C(=O)O)cc3)SC2=S)c1C` yielded an IC50 of 7 µM.
Compound `O=C1/C(=C/c2ccncc2)SC(=S)N1c1cccc(C(F)(F)F)c1` has an IC50 of 28 µM.
With `COc1ccc(/C=C2\SC(=S)N(c3cccc(C(F)(F)F)c3)C2=O)cc1` the Activity was “inactive”.
For `CC(=O)OCOC(=O)c1ccc(/C=C2\SC(=S)N(c3cccc(C(F)(F)F)c3)C2=O)cc1`, the Activity was “inactive”.
`O=C(O)c1ccccc1/C=C1\SC(=S)N(c2ccc(C(F)(F)F)cc2)C1=O` showed an IC50 of 20 µM.
In the case of `Cc1cccc(N2C(=O)/C(=C/c3ccc(C(=O)O)cc3)SC2=S)c1`, the IC50 is reported as 5 µM.
With `COc1c(Br)cc(/C=C2\SC(=S)N(c3cccc(C(F)(F)F)c3)C2=O)c(O)c1Br` the Activity was “inactive”.
For `O=C(O)c1ccc(/C=C2\SC(=S)N(Cc3cccc(C(F)(F)F)c3)C2=O)cc1`, the Activity was “inactive”.
Compound `O=C1/C(=C/c2ccc(O)cc2)SC(=S)N1c1cccc(C(F)(F)F)c1` has an IC50 of 24 µM.
Compound `O=C(O)c1ccc(CC2SC(=S)N(c3cccc(C(F)(F)F)c3)C2=O)cc1` (stereo unspecified) has an IC50 of 27 µM.
`O=C(O)c1ccc(/C=C2\SC(=S)N(c3ccc(F)c(C(F)(F)F)c3)C2=O)cc1` gave an IC50 of 1.5 µM.
`O=C1/C(=C/c2ccc(S(=O)(=O)O)cc2S(=O)(=O)O)SC(=S)N1c1cccc(C(F)(F)F)c1` gave an IC50 of 50 µM.
Compound `O=C1/C(=C/c2cc(Br)c(O)c(Br)c2O)SC(=S)N1c1cccc(C(F)(F)F)c1` has an IC50 of 8 µM.
`O=C(O)COc1cccc(/C=C2\SC(=S)N(c3cccc(C(F)(F)F)c3)C2=O)c1` showed an IC50 of 30 µM.
Compound `O=C(O)c1ccccc1/C=C1\SC(=S)N(c2cccc(C(F)(F)F)c2)C1=O` has an IC50 of 15 µM.
Work on `O=C(O)c1ccc(/C=C2\SC(=S)N(c3ccc(C(F)(F)F)cc3)C2=O)cc1` yielded an IC50 of 15 µM.
`O=C(O)c1ccc(/C=C2\SC(=S)N(c3cc(C(F)(F)F)ccc3Cl)C2=O)cc1` showed an IC50 of 20 µM.
`O=C(O)c1ccc(Nc2nc(-c3cccc(C(F)(F)F)c3)cs2)cc1` showed an IC50 of 28 µM.
With `O=C(O)c1cccc(/C=C2\SC(=S)N(c3ccccc3C(F)(F)F)C2=O)c1` the IC50 was 19 µM.
For `CCOC(=O)c1ccc(/C=C2\SC(=S)N(c3cccc(C(F)(F)F)c3)C2=O)cc1`, the Activity was “inactive”.
`O=C(O)c1ccc(NC(=S)C2SC(=S)N(c3cccc(C(F)(F)F)c3)C2=O)cc1` (stereo unspecified) showed an IC50 of 9 µM.
`O=C(O)c1ccc(NC2=C(Cl)C(=O)N(c3cccc(C(F)(F)F)c3)C2=O)cc1` showed an IC50 of 36 µM.
`O=C1/C(=C/c2ccc(O)c(O)c2O)SC(=S)N1c1cccc(C(F)(F)F)c1` gave an IC50 of 28 µM.
Compound `O=C(O)c1cc(Nc2nc(-c3cccc(C(F)(F)F)c3)cs2)ccc1O` has an IC50 of 32 µM.
With `O=C1/C(=C/c2ccc(O)c(O)c2)SC(=S)N1c1cccc(C(F)(F)F)c1` the Activity was “inactive”.
In the case of `NCCNC(=O)c1ccc(/C=C2\SC(=S)N(c3cccc(C(F)(F)F)c3)C2=O)cc1`, the Activity is reported as “inactive”.
In the case of `O=C(O)c1ccc(SC2CC(=O)N(c3cccc(C(F)(F)F)c3)C2=O)cc1` (stereo unspecified), the IC50 is reported as 7 µM.
`O=C(O)c1cccc(/C=C2\SC(=S)N(c3ccc(F)c(C(F)(F)F)c3)C2=O)c1` gave an IC50 of 5 µM.
`O=C(O)c1cccc(/C=C2\SC(=S)N(c3cccc(C(F)(F)F)c3)C2=O)c1` showed an IC50 of 1.5 µM.
For `NC(=O)c1ccc(/C=C2\SC(=S)N(c3cccc(C(F)(F)F)c3)C2=O)cc1`, the Activity was “inactive”.
For `O=C(O)c1ccc(-n2cc(-c3ccc(C(F)(F)F)cc3)nn2)cc1`, the Activity was “inactive”.
Compound `O=C(O)c1ccc(/C=C2\SC(=S)N(c3ccccc3C(F)(F)F)C2=O)cc1` has an IC50 of 12 µM.
`O=C(O)c1ccccc1/C=C1\SC(=S)N(c2ccccc2C(F)(F)F)C1=O` gave an IC50 of 18 µM.
In the case of `O=C(NCCO)c1ccc(/C=C2\SC(=S)N(c3cccc(C(F)(F)F)c3)C2=O)cc1`, the Activity is reported as “inactive”.
Work on `O=C(O)c1cc(/C=C2\SC(=S)N(c3ccccc3C(F)(F)F)C2=O)ccc1O` yielded an IC50 of 14 µM.

Tested on: not listed separately
Test: Cytotoxicity against rat FRT cells assessed as cell viability at 20 uM after 48 hrs by crystal violet staining
Format: cell-based
Procedure, shortened: (§1)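 Confluent FRT monolayers exposed to compound for 2 days. Cells were then washed three times, fixed for 30 min and stained with 0.5% crystal violet for 10 min. Dye was extracted in Sorenson's buffer (0.1 M sodium citrate, 50% ethanol, pH 4.2) and read at 650 nm. Percent staining was taken from 8 replicate wells relative to cell-free blanks and vehicle-treated cells.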
`O=C(O)c1ccc(/C=C2\SC(=O)N(c3cccc(C(F)(F)F)c3)C2=O)cc1` gave an Activity of 93%.
Work on `O=C(O)c1ccc(/C=C2\SC(=S)N(c3cccc(C(F)(F)F)c3)C2=O)cc1` yielded an Activity of 86%.
Compound `O=C1/C(=C/c2ccc(-c3nn[nH]n3)cc2)SC(=S)N1c1cccc(C(F)(F)F)c1` has an Activity of 87%.
Compound `Cc1c(N2C(=O)/C(=C/c3ccc(C(=O)O)cc3)SC2=S)cccc1C(F)(F)F` has an Activity of 89%.

Tested on: not listed separately
Test: Cytotoxicity against rat FRT cells assessed as cell viability at 50 uM after 48 hrs by crystal violet staining
Format: cell-based
Procedure, shortened: as §1
`O=C(O)c1ccc(/C=C2\SC(=O)N(c3cccc(C(F)(F)F)c3)C2=O)cc1` showed an Activity of 91%.
For `O=C1/C(=C/c2ccc(-c3nn[nH]n3)cc2)SC(=S)N1c1cccc(C(F)(F)F)c1`, the Activity was 73%.
With `Cc1c(N2C(=O)/C(=C/c3ccc(C(=O)O)cc3)SC2=S)cccc1C(F)(F)F` the Activity was 72%.
